Reference: ChEMBL document CHEMBL4007441, “Novel Design of Heptad Amphiphiles To Enhance Cell Selectivity, Salt Resistance, Antibiofilm Properties and Their Membrane-Disruptive Mechanism” (J Med Chem, 2017)

Experiments:
Pseudomonas aeruginosa [1] = assay: Antibacterial activity against Pseudomonas aeruginosa ATCC 27853 assessed as induction of outer membrane permeabilization by measuring NPN uptake by spectrofluorophotometric analysis; format: functional
How it was run: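 Exponential-phase cells were washed in HEPES pH 7.4 with 5 mM glucose and diluted to about 10^5 CFU/mL. NPN was added at 10 µM final, then peptide at varying concentrations. Fluorescence (ex 350/em 420 nm) was followed to plateau. Values are % NPN uptake relative to polymyxin B at 10 mg/L (100%). Three experiments, duplicates.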

Staphylococcus aureus = assay: Antibacterial activity against Staphylococcus aureus ATCC 29213 after 18 hrs by broth microdilution method; format: functional; conditions: ATCC 29213, 18 h
How it was run: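 Broth microdilution. Exponential-phase bacteria grown in MHB at 37 °C, diluted to about 1 × 10^6 CFU/mL in MHB and mixed 1:1 with two-fold dilutions of peptide. MIC is the lowest concentration with no visible turbidity after 18 h at 37 °C. Controls were uninoculated broth and peptide-free culture. At least three repeats, duplicates each.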

Pseudomonas aeruginosa [2] = assay: Antibacterial activity against Pseudomonas aeruginosa 21328 clinical isolate after 18 hrs by broth microdilution method; format: functional; conditions: Pseudomonas aeruginosa, 21328, 18 h
Pseudomonas aeruginosa [3] = assay: Antibacterial activity against ceftazidime-resistant Pseudomonas aeruginosa 11431 after 18 hrs by broth microdilution method; format: functional; conditions: Pseudomonas aeruginosa, 11431, 18 h
How it was run: (§1)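 Broth microdilution in Mueller-Hinton broth. Exponential-phase bacteria (37 °C, 220 rpm shaking) were diluted to about 1 × 10^6 CFU/mL and mixed 1:1 with two-fold serial peptide dilutions. MIC is the lowest concentration with no visible turbidity after 18 h at 37 °C. Controls were uninoculated MHB and untreated culture. Run at least three times, two replicates each.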

RAW264.7 = assay: Cytotoxicity in mouse RAW264.7 cells after 24 hrs by MTT assay; format: cell-based; conditions: raw264.7, 24 h
Pseudomonas aeruginosa [4] = assay: Antibacterial activity against Pseudomonas aeruginosa 25349 clinical isolate after 18 hrs by broth microdilution method; format: functional; conditions: Pseudomonas aeruginosa, 25349, 18 h
Pseudomonas aeruginosa [5] = assay: Antibacterial activity against Pseudomonas aeruginosa 26305 clinical isolate after 18 hrs by broth microdilution method; format: functional; conditions: Pseudomonas aeruginosa, 26305, 18 h
Pseudomonas aeruginosa [6] = assay: Antibacterial activity against Pseudomonas aeruginosa ATCC 27853 after 18 hrs by broth microdilution method; format: functional; conditions: ATCC 27853, 18 h; how it was run: as §1
Pseudomonas aeruginosa [7] = assay: Antibacterial activity against Pseudomonas aeruginosa CICC 21625 after 18 hrs by broth microdilution method; format: functional; conditions: CICC 21625, 18 h; how it was run: as §1
Pseudomonas aeruginosa [8] = assay: Antibacterial activity against ciprofloxacin-resistant Pseudomonas aeruginosa 11411 after 18 hrs by broth microdilution method; format: functional; conditions: Pseudomonas aeruginosa, 11411, 18 h
How it was run: (§2)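 Broth microdilution in Mueller-Hinton broth. Exponential-phase bacteria (37 °C, 220 rpm shaking) were diluted to about 1 × 10^6 CFU/mL and mixed 1:1 with two-fold serial peptide dilutions. Controls were uninoculated MHB and untreated culture. Run at least three times, two replicates each.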

Pseudomonas aeruginosa [9] = assay: Antibacterial activity against Pseudomonas aeruginosa CICC 10419 after 18 hrs by broth microdilution method; format: functional; conditions: CICC 10419, 18 h; how it was run: as §1
Pseudomonas aeruginosa [10] = assay: Antibacterial activity against gentamicin-resistant Pseudomonas aeruginosa 11421 after 18 hrs by broth microdilution method; format: functional; conditions: Pseudomonas aeruginosa, 11421, 18 h; how it was run: as §2
Pseudomonas aeruginosa [11] = assay: Antibacterial activity against Pseudomonas aeruginosa CICC 21630 after 18 hrs by broth microdilution method; format: functional; conditions: CICC 21630, 18 h; how it was run: as §1
Escherichia coli = assay: microbe, parasite or virus in culture; conditions: ATCC 25922, 18 h
Pseudomonas aeruginosa [12] = assay: Antibacterial activity against Pseudomonas aeruginosa ATCC 27853 assessed as induction of membrane integrity disruption at MIC after 15 mins by PI-staining based flow cytometry (reference value: 4.7%)
Pseudomonas aeruginosa [13] = assay: Antibacterial activity against Pseudomonas aeruginosa ATCC 27853 assessed as induction of cytoplasmic membrane depolarization after 90 min incubation under dark condition by diSC3-5 dye-based fluorescence analysis; format: functional
How it was run: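 Exponential-phase cells were washed three times in 5 mM HEPES (pH 7.4). diSC3-5 (0.4 µM final) and KCl (0.1 M final) were added, then the cells were incubated 90 min at 37 °C in the dark. Peptide at a range of concentrations was added and fluorescence followed at ex 622/em 670 nm. Three independent experiments, duplicates each.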

Substance | Activity (Pseudomonas aeruginosa [1]) | MIC (Staphylococcus aureus) | MIC (Pseudomonas aeruginosa [2]) | MIC (Pseudomonas aeruginosa [3]) | CC10 (RAW264.7) | MIC (Pseudomonas aeruginosa [4]) | MIC (Pseudomonas aeruginosa [5]) | MIC (Pseudomonas aeruginosa [6]) | MIC (Pseudomonas aeruginosa [7]) | MIC (Pseudomonas aeruginosa [8]) | MIC (Pseudomonas aeruginosa [9]) | MIC (Pseudomonas aeruginosa [10]) | MIC (Pseudomonas aeruginosa [11]) | MIC (Escherichia coli) | Activity (Pseudomonas aeruginosa [12]) | Activity (Pseudomonas aeruginosa [13])
H-ARRARRRWRRRARRA-NH2 | Dose-dependent effect | 64 µg/mL | 256 µg/mL | 256 µg/mL | > 256 µg/mL | 32 µg/mL | 256 µg/mL | 128 µg/mL | 256 µg/mL | 256 µg/mL | 256 µg/mL | 256 µg/mL | 256 µg/mL | 64 µg/mL | – | –
H-FRRFRRRWRRRFRRF-NH2 | Dose-dependent effect | 16 µg/mL | 256 µg/mL | 16 µg/mL | 256 µg/mL | 8 µg/mL | 64 µg/mL | 8 µg/mL | 256 µg/mL | 256 µg/mL | 256 µg/mL | 256 µg/mL | 32 µg/mL | 8 µg/mL | – | –
H-LRRLRRRLRRLRRRWRRRLRRLRRRLRRL-OH | Dose-dependent effect | 16 µg/mL | 8 µg/mL | 8 µg/mL | 128 µg/mL | 8 µg/mL | 16 µg/mL | 8 µg/mL | 8 µg/mL | 8 µg/mL | 4 µg/mL | 16 µg/mL | 4 µg/mL | 8 µg/mL | – | –
H-LRRLRRRWLRRLRRR-NH2 | Dose-dependent effect | 64 µg/mL | 128 µg/mL | 64 µg/mL | > 256 µg/mL | 32 µg/mL | 64 µg/mL | 32 µg/mL | 64 µg/mL | 128 µg/mL | 256 µg/mL | 256 µg/mL | 32 µg/mL | > 128 µg/mL | 57% | Dose-dependent effect
H-LRRLRRRWRRRLRRL-NH2 | Dose-dependent effect | 16 µg/mL | 32 µg/mL | 16 µg/mL | 256 µg/mL | 8 µg/mL | 32 µg/mL | 16 µg/mL | 16 µg/mL | 32 µg/mL | 32 µg/mL | 32 µg/mL | 16 µg/mL | 16 µg/mL | 93% | Dose-dependent effect
H-WRRWRRRWRRRWRRW-NH2 | Dose-dependent effect | 16 µg/mL | 256 µg/mL | 8 µg/mL | 128 µg/mL | 32 µg/mL | 32 µg/mL | 4 µg/mL | 256 µg/mL | 256 µg/mL | 256 µg/mL | 256 µg/mL | 16 µg/mL | 32 µg/mL | – | –
